Measured values pooled from the literature.
Observed: metabolic stability

`C[C@H]1CN(c2ccc(C3CCC(=O)NC3=O)cc2F)CCN1CC12CCC(NS(=O)(=O)c3ccc(Nc4ncc(C(F)(F)F)c(N5CCC[C@](C)(O)C5)n4)c(F)c3)(CC1)CO2` (stereo partly shown) gave a scaled CLint of under 21 mL/min/kg (rat, liver microsomes; 1 µM).
`Cc1ccc(Nc2cnnc3ccc(-c4ccc(N5CCCN(C)CC5)cc4)cc23)cn1` gave a hepatocyte CLint of 10 µL/min/10⁶ cells (rat, hepatocytes).
The microsomal CLint of `N#Cc1ccc(C[C@H](Nc2nnc(-c3cccc(F)c3)s2)C(=O)N2CCc3ccccc32)cc1` is reported as 14.7 µL/min/mg (rat, liver microsomes; 10 µM, pH 7.4).
For `Cc1cc(S(=O)(=O)NC2CCC(CC3CCN(c4ccc(C5CCC(=O)NC5=O)cc4)CC3)CC2)ccc1Nc1ncc(C(F)(F)F)c(N2CCC[C@](C)(O)C2)n1` (stereo partly shown), the scaled CLint was under 21 mL/min/kg (rat, liver microsomes; 1 µM).
For `NCCOCC(=O)N1CCC[C@H](C(=O)NCc2nc(-c3ccc(C(F)(F)F)cc3)cs2)C1`, the scaled CLint was under 5.6 mL/min/kg (male Sprague-Dawley rat, liver microsomes; 0.5 µM).
With `Cc1[nH]c(C)c(S(=O)(=O)Nc2ccc(C(F)(F)F)c(Cl)c2)c1C(=O)N1CCC(F)(F)C1` the microsomal CLint was 87 µL/min/mg (rat, liver microsomes).
`N#Cc1ccc(-c2csc(CNC(=O)[C@H]3CCCN(C(=O)COCCF)C3)n2)cc1` gave a microsomal CLint of 40 µL/min/mg (male Sprague-Dawley rat, liver microsomes; 0.5 µM).
The hepatocyte CLint of `Cc1ccc(Oc2ccc(NC(=O)CNc3ccccc3-n3cncn3)cc2)cc1` is reported as 46 µL/min/10⁶ cells (rat, hepatocytes).
With `COCC(=O)N1CCC[C@H](C(=O)NCc2nc(-c3ccc(-c4ccccn4)cc3)cs2)C1` the microsomal CLint was 104 µL/min/mg (male Sprague-Dawley rat, liver microsomes; 0.5 µM).
`Cc1ccc(-c2nnc(N[C@@H](Cc3ccc(C#N)cc3)C(=O)N3CCc4ccccc43)o2)cc1` has a microsomal CLint of 49.5 µL/min/mg (rat, liver microsomes; 10 µM, pH 7.4).
For `NCCCOCC(=O)N1CCC[C@H](C(=O)NCc2nc(-c3ccc(C4CC4)cc3)cs2)C1`, the microsomal CLint was 15 µL/min/mg (male Sprague-Dawley rat, liver microsomes; 0.5 µM).
With `CNS(=O)(=O)c1ccc(Nc2ncc(C(F)(F)F)c([C@H]3CC[C@](C)(O)CC3)n2)c(C)c1` the scaled CLint was 30 mL/min/kg (rat, liver microsomes; 1 µM).
`CCONC(=O)N1CCC[C@H](C(=O)NCc2nc(-c3ccc(C#N)cc3)cs2)C1` has a microsomal CLint of 33 µL/min/mg (male Sprague-Dawley rat, liver microsomes; 0.5 µM).
`N#Cc1ccc(C[C@@H](Nc2c(Nc3ccc(F)cc3)c(=O)c2=O)C(=O)N2CCc3ccccc32)cc1` gave a microsomal CLint of 46.2 µL/min/mg (rat, liver microsomes; 10 µM, pH 7.4).
The hepatocyte CLint of `Cc1ccc(N(C)c2ccc(NC(=O)CN(C)c3cccnc3N3CCCC3=O)cc2)cc1` is reported as over 92 µL/min/10⁶ cells (rat, hepatocytes).
With `CCOCC(=O)N1CCC[C@H](C(=O)NCc2nc(-c3ccc(C#N)nc3)cs2)C1` the scaled CLint was 17 mL/min/kg (male Sprague-Dawley rat, hepatocytes; 0.5 µM).
`CNS(=O)(=O)c1ccc(Nc2ncc3cc(Cl)c(=O)n(C4CCCC4)c3n2)c(C)c1` gave a scaled CLint of 70 mL/min/kg (rat, liver microsomes; 1 µM).
`Cc1ccc(Oc2ccc(NC(=O)CN(C)c3ccccc3N3CCCC3=O)cc2)cc1` has a hepatocyte CLint of over 92 µL/min/10⁶ cells (rat, hepatocytes).
For `C[C@]1(O)CCCN(c2nc(Nc3ccc(S(=O)(=O)N[C@H]4CC[C@H](CN5CCN(c6ccc(C7CCC(=O)NC7=O)cc6F)CC5)CC4)cc3F)ncc2C(F)(F)F)C1` (stereo partly shown), the scaled CLint was under 21 mL/min/kg (rat, liver microsomes; 1 µM).
With `O=C(NCc1nc(-c2ccc(C(F)(F)F)cc2)cs1)[C@H]1CCCN(C(=O)CO[C@H]2CCCNC2)C1` the microsomal CLint was 3.6 µL/min/mg (male Sprague-Dawley rat, liver microsomes; 0.5 µM).
`COc1cc(NC(=O)Cn2cc(Cl)c3ccc(-c4cnn(C)c4)cc32)cc(OC)c1OC` gave a hepatocyte CLint of under 1 µL/min/10⁶ cells (rat, hepatocytes).
For `Cc1ccc(Nc2cnnc3ccc(-c4ccc(N5CCN(C)CC5)cc4)cc23)cn1`, the hepatocyte CLint was 15 µL/min/10⁶ cells (rat, hepatocytes).
`CNS(=O)(=O)c1ccc(Nc2ncc(C(F)(F)F)c(N3CCC[C@](C)(O)C3)n2)c(C)c1` gave a scaled CLint of 40 mL/min/kg (rat, liver microsomes; 1 µM).
`Cc1ccc(N(C)c2ccc(NC(=O)CN(C)c3cc(F)ccc3N3CCCC3=O)cc2)cc1` gave a hepatocyte CLint of 91 µL/min/10⁶ cells (rat, hepatocytes).
`N#Cc1ccc(-c2csc(CNC(=O)[C@H]3CCCN(C(=O)N4CCCC4)C3)n2)cc1` gave a microsomal CLint of 223 µL/min/mg (male Sprague-Dawley rat, liver microsomes; 0.5 µM).
`Cc1ccc(Oc2ccc(NC(=O)CNc3ccccc3N3CCCC3=O)cc2)cc1` gave a hepatocyte CLint of 58 µL/min/10⁶ cells (rat, hepatocytes).
`C[C@]1(O)CCCN(c2nc(Nc3ccc(S(=O)(=O)N[C@@H]4CCN(CC5CCN(c6ccc(C7CCC(=O)NC7=O)cc6F)CC5)C[C@H]4F)cc3F)ncc2C(F)(F)F)C1` (stereo partly shown) has a scaled CLint of under 21 mL/min/kg (rat, liver microsomes; 1 µM).
`Cc1ccc(N(C)c2ccc(NC(=O)CN(C)c3ccccc3N3CCCC3=O)cn2)cc1` gave a hepatocyte CLint of over 92 µL/min/10⁶ cells (rat, hepatocytes).
With `Cc1cc(S(=O)(=O)N[C@H]2CC[C@H](CN3CCN(c4ccc(NC5CCC(=O)NC5=O)cc4F)CC3)CC2)ccc1Nc1ncc(C(F)(F)F)c(N2CCC[C@](C)(O)C2)n1` (stereo partly shown) the scaled CLint was under 21 mL/min/kg (rat, liver microsomes; 1 µM).
`Cc1ccc(Oc2ccc(NC(=O)COc3ccccc3N3CCCC3=O)cc2)cc1` gave a hepatocyte CLint of 68 µL/min/10⁶ cells (rat, hepatocytes).
`N#Cc1ccc(C[C@H](Nc2nnc(-c3ccc(Br)cc3)s2)C(=O)N2CCc3ccccc32)cc1` has a microsomal CLint of 46.2 µL/min/mg (rat, liver microsomes; 10 µM, pH 7.4).
